In ChEMBL document CHEMBL3627719, “Discovery of bis-aryl urea derivatives as potent and selective Limk inhibitors: Exploring Limk1 activity and Limk1/ROCK2 selectivity through a combined computational study” (Bioorg Med Chem, 2015):

Assays:
LIM domain kinase 1 = LIM domain kinase 1 (Homo sapiens, UniProt P53667); test: Inhibition of LIMK1 (unknown origin) using 1 uM cofilin as substrate
Method in brief: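 IC50 was determined in 10-dose mode using a 3-fold serial dilution series. Reactions contained ATP, cofilin as substrate, and Limk1 enzyme at 50 nM.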

[1] = target: Rho-associated protein kinase 2 (Homo sapiens, UniProt O75116); test: Inhibition of ROCK2 (unknown origin) after 4 hrs using 1 uM STK2 as substrate
Sequence of Rho-associated protein kinase 2 (O75116 whole entry): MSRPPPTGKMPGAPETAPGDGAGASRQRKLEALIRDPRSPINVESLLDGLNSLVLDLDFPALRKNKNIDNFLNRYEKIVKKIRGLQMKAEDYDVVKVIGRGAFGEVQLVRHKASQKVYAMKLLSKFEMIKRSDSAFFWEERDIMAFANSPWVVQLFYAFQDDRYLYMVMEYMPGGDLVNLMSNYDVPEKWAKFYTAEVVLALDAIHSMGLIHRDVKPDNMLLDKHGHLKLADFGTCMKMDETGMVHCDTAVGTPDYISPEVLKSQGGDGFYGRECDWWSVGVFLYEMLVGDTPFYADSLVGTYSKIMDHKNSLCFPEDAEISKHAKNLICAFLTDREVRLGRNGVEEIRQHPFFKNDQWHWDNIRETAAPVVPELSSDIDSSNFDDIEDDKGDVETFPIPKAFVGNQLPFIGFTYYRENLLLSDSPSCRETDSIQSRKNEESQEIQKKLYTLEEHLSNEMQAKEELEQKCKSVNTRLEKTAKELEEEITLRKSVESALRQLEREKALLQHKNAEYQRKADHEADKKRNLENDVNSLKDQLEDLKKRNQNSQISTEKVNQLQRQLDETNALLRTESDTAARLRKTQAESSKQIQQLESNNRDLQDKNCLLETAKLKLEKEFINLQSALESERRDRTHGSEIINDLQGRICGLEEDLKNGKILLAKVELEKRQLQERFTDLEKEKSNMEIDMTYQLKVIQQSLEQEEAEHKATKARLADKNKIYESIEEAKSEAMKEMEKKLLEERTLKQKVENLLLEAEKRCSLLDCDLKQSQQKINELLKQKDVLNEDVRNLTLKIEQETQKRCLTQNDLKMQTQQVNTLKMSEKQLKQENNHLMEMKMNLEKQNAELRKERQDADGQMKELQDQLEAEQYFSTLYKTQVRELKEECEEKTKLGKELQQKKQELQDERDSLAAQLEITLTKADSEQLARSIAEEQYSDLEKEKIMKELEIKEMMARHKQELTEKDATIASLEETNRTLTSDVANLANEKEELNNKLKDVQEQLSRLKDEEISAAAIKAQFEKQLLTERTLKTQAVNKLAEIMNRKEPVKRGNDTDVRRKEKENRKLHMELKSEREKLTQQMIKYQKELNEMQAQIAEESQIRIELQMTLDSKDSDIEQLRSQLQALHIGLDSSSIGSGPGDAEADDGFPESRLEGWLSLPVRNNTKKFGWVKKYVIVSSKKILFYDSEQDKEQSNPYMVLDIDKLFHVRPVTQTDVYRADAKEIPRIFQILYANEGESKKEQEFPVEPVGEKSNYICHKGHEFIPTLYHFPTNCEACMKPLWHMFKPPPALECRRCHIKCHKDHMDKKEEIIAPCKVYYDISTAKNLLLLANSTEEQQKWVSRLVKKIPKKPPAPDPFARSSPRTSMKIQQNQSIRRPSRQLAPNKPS
Method in brief: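 HTRF kinase assay using STK2 substrate plus ATP in STK-buffer, with test compound pin-dispensed. Reaction ran 4 h at rt and was stopped with antibody and 62.5 nM streptavidin-XL in detection buffer. After a further 1 h at rt, plates were read in HTRF mode.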

Sequence of LIM domain kinase 1 (P53667 whole entry, the tested form may be a part): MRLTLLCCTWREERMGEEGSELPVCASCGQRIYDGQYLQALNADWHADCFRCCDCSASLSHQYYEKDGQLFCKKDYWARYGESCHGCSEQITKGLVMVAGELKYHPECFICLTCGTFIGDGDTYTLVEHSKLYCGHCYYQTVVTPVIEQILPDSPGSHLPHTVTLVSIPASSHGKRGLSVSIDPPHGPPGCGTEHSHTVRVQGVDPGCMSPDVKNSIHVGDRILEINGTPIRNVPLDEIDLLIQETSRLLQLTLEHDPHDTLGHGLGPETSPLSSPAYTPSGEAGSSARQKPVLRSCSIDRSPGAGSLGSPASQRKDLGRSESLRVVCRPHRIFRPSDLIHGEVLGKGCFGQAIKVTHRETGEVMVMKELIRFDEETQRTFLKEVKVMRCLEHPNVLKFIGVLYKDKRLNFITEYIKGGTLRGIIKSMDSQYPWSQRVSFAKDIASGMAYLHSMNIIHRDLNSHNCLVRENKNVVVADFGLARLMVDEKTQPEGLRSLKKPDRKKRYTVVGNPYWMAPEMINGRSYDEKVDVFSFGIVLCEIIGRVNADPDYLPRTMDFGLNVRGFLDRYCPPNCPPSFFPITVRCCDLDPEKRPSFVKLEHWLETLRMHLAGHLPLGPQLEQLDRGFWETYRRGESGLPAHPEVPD

Row | IC50 (LIM domain kinase 1) | IC50 [1] | SMILES
1 | 10 nM | > 20000 nM | COc1ccc(NC(=O)Nc2ccc(-c3ncnc4[nH]cc(C)c34)cc2F)cc1
2 | 19 nM | 2010 nM | Cc1cc(NC(=O)Nc2ccc(-c3ncnc4[nH]cc(C)c34)cc2F)ccn1
3 | 85 nM | 4510 nM | Cc1c[nH]c2ncnc(-c3ccc(NC(=O)N(CCO)c4ccccc4)c(F)c3)c12
4 | 11 nM | 2110 nM | Cc1ccc(NC(=O)Nc2ccc(-c3ncnc4[nH]cc(C)c34)cc2F)cn1
5 | 55 nM | 1020 nM | Cc1c[nH]c2ncnc(-c3ccc(NC(=O)Nc4cncnc4)c(F)c3)c12
